Compound activity as filed in PubChem.
SENP1 inh: inhibitors of human SENP1 SUMO protease catalytic domain; Q9P0U3; recombinant SENP1 catalytic domain, CyPet-SUMO1-YPet FRET cleavage; inhibition, % at 10 µM; 360,000 compounds, 0.21% hits;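 active = inhibition at least 30% at 10 µM, raw YFP signal under a set limit, fluorescence ratio 0.5 to 1.5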;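 also: 0% = enzyme with DMSO and 100% = no enzyme wells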
Target sequence (Q9P0U3 419-644 limits assumed): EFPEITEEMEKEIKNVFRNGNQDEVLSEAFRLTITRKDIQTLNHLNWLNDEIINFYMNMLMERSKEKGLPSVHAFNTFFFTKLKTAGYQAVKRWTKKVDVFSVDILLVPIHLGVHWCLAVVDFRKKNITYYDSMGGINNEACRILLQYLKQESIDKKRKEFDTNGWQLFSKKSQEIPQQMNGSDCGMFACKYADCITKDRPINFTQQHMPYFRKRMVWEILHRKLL
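Compound: 10 µM single point, 0.5% DMSO; Test system: hSENP1 catalytic domain, recombinant; Timing: 50 min reaction at room temperature; Technique: FRET, CFP and YFP emission; Control set: no-enzyme wells low, DMSO-plus-enzyme wells high control.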
SENP8 block-1: inhibitors of human SENP8 protease | Q96LD8 | purified SENP8, Z-RLRGG-aminoluciferin cleavage, luminescence | inhibition, % at 10 µM | 330,000 compounds, 1.2% hits | AID 2540; in the data active = inhibition above about 50%
Target sequence (Q96LD8 whole entry, looked up): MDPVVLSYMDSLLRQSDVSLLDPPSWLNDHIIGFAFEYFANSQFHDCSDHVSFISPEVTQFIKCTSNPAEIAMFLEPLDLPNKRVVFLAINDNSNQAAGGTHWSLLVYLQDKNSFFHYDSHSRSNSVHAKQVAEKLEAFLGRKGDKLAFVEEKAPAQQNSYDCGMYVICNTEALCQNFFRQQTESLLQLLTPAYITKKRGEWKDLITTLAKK
SENP7 block: blocks the human protease SENP7. Q9BQF6. recombinant SENP7, Z-RLRGG-aminoluciferin luminescence, 40 min. inhibition, % at 5 µM. 330,000 compounds, 1.5% hits;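 active = inhibition above about 50% at the single test dose, limit read from the data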;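 also: plate controls were DMSO with enzyme for no effect and no enzyme buffer wells for full effect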
SENP6 block: blocks the human protease SENP6 | Q9GZR1 | Recombinant SENP6 catalytic domain, aminoluciferin luminescence | inhibition, % at 10 µM | 330,000 compounds, 1.8% hits | AID 2599;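 active = inhibition above about 50% at the single tested dose, limit read from the data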;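 also: plate controls were DMSO wells with enzyme for no effect and DMSO wells lacking enzyme for full effect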
SENP8 block-2: blocks human SENP8 cleavage of Nedd8 substrate; Q96LD8; recombinant SENP8, Nedd8 substrate fluorescence; inhibition, % at 20 µM; 360,000 compounds, 0.64% hits; in the data active = inhibition mostly above about 40%, no sharp cut-off; inactive = mostly below about 27%
Apaf1 inhib: inhibitors of human Apaf-1 apoptosome | O14727 | reconstituted apoptosome caspase-3 activity, DEVD-Rh110 fluorescence | inhibition, % at 20 µM | 330,000 compounds, 0.71% hits; active = inhibition of at least 40% at 20 µM;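 also: plate controls were DMSO wells for no effect and DEVD-CHO caspase inhibitor wells for full effect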
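Assay system – apoptosome proteins · Medium – Hepes buffer, pH 7.5 · Also added – cytochrome c with DEVD-Rh110 · Timing – 30 min compound preincubation, 50 min activation, room temperature · Detection – Rh110 fluorescence, excitation 480 nm, emission 540 nm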
SENP8 confirm: human SENP8 inhibition, confirmed; inhibition, % at 12.5 µM; Recombinant SENP8, Z-RLRGG-aminoluciferin luminescence, 60 min; 6,200 compounds, 40% hits; AID 488912; shares compounds with SENP7 block;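 active = mean inhibition across replicates above about 50%, limit read from the data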
SENP6 conf: confirmation of human SENP6 protease inhibitors; shares compounds with SENP7 block; recombinant SENP6, Z-RLRGG-aminoluciferin luminescence; inhibition, % at 12.5 µM; 6,200 compounds, 58% hits
SENP7 conf: confirmation of human SENP7 protease inhibitors; recombinant SENP7, Z-RLRGG-aminoluciferin luminescence, 40 min; inhibition, % at 12.5 µM; 6,200 compounds, 69% hits; shares compounds with SENP7 block
Casp3 select: selectivity test for SENP inhibitors: human caspase-3 inhibition | AID 488918 | 6,200 compounds, 60% hits | inhibition, % at 12.5 µM | shares compounds with SENP7 block | purified caspase-3, Z-DEVD-aminoluciferin luminescence, 60 min;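 active = mean inhibition above about 50%, limit read from the data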;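 also: plate controls were enzyme with DMSO for no effect and wells without caspase-3 for full effect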
Target sequence (P42574 28-227 limits assumed): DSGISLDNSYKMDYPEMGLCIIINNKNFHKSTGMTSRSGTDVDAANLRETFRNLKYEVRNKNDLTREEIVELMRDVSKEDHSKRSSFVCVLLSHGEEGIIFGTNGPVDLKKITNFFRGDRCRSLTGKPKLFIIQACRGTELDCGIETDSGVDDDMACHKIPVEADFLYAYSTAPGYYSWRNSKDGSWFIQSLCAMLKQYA
SENP luc ctr: counter-screen for SENP inhibitors: luminescence interference; shares compounds with SENP7 block; Pre-incubated SENP8/Z-RLRGG-aminoluciferin, luciferase luminescence interference; inhibition, % at 12.5 µM; 6,200 compounds, 39% hits;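 active = mean inhibition above about 50% when retested at one dose, limit read from the data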;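 also: plate controls were DMSO wells with completed reaction for no effect and substrate without enzyme for full effect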
Starred values were filed as active, the others as inactive; . = no result given. A selection: hits, their analogues and other compounds. The true share with any hit is near 2.9%.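 The calls were made as follows, unless noted: active = mean inhibition above about 50% in the one-dose retest (limit read from the data); inactive = the rest.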

SMILES	SENP1 inh	SENP8 block-1	SENP7 block	SENP6 block	SENP8 block-2	Apaf1 inhib	SENP8 confirm	SENP6 conf	SENP7 conf	Casp3 select	SENP luc ctr
Cc1nc2ccccc2c(=O)n1NC(=O)COc1ccccc1	1	-7	57*	-9	6	-11	9	6	13	7	5
CC(=O)c1cccc(OCC(=O)N(CCC2=CCCCC2)c2c(N)n(Cc3ccccc3)c(=O)[nH]c2=O)c1	-9	.	.	.	-72	.	.	.	.	.	.
Cc1ccc(/C=C/c2nnc(-c3cccs3)o2)cc1	1	86*	0	91*	-304	-1	-5	43	67*	43	23
O=C(O)COc1ccc2c(c1)O/C(=C\c1cccs1)C2=O	-75	4	5	4	-180	2	.	.	.	.	.
O=C(O)c1ccc2c(c1)C(=O)N([C@H](Cc1cccc3ccccc13)C(=O)O)C2=O	1	.	.	.	7	.	.	.	.	.	.
COc1cc(C(O)c2nc(-c3cc4ccccc4o3)cs2)ccc1F (stereo unspecified)	0	.	.	.	0	.	.	.	.	.	.
Cn1cccc1C(=O)C(=O)Nc1ccc(Cl)cc1	1	86*	95*	90*	23	-9	93*	93*	100*	90*	57*
c1ccc2sc(NN=C3CCCCCC3)nc2c1	-2	81*	83*	91*	-16	13	89*	94*	101*	87*	54*
O=C1c2ccccc2C(=O)N1CC1=NCCc2ccccc21	12	-2	0	13	8	17	.	.	.	.	.
O=C(Nc1ccccc1)c1ccc2ccccc2n1	-1	65*	73*	73*	5	11	37	70*	89*	65*	24
N#Cc1ccccc1S(=O)(=O)N1CCN(Cc2cc3c(cc2Br)OCCO3)CC1	0	.	.	.	-3	.	.	.	.	.	.
COc1ccc(N2CCCC2=O)cc1S(=O)(=O)N1CCOCC1	1	.	.	.	6	.	.	.	.	.	.
O=C(O)c1ccc(N/N=C/c2ccc(-c3cc(Cl)ccc3Cl)o2)cc1	-36	53*	-5	76*	-452	15	-4	85*	86*	2	29
Cc1occc1C(=O)Nc1cccc2ccccc12	-3	91*	95*	96*	-34	18	10	96*	102*	91*	94*
O=C(O)c1cc(N/N=C/c2ccc3c(c2)OCO3)ccc1Cl	-2	69*	7	66*	-73	9	3	81*	95*	63*	83*
COc1ccc(-c2coc3cc(OC(C)=O)ccc3c2=S)cc1	-137	.	.	.	-465	.	.	.	.	.	.
O=C(Nc1ccc2ccccc2c1)C(=O)C1C(=O)Nc2ccccc21 (stereo unspecified)	.	84*	78*	92*	.	-13	73*	74*	89*	77*	8
CCOC(=O)c1c(C)[nH]c(C(=O)COC(=O)c2ccco2)c1C	0	5	1	-4	11	-5	.	.	.	.	.
CC1=NN(c2nc(-c3ccc(C)cc3)cs2)C(=O)C1N=Nc1cccc(C)c1 (stereo unspecified)	4	8	-2	69*	35	-8	-2	16	-9	16	52*
O=C(/C=C/c1ccc2c(c1)OCO2)Nc1ccc(Cl)cn1	-1	-2	54*	4	-373	5	-27	-17	9	6	-3
COc1cccc(NC(=O)CC(=O)c2ccc([N+](=O)[O-])cc2)c1	2	69*	58*	71*	22	9	82*	80*	93*	72*	74*
COC(=O)c1cccc(NS(=O)(=O)c2cccs2)c1C	-2	.	.	.	24	.	.	.	.	.	.
CN1C(=O)[C@H]2[C@@H](/C=C/c3ccccc3)N3C(=O)CN(Cc4ccc(-c5ccccc5)cc4)C(=O)[C@@]3(Cc3ccccc3)[C@H]2C1=O	-3	-3	-2	-6	13	8	.	.	.	.	.
CC(C)(C)c1ccc(/C=N/Nc2ccc(C(=O)O)cc2)cc1	0	96*	99*	100*	-100	3	100*	101*	104*	94*	99*
O=c1c2cc(F)ccc2sn1-c1ccccc1	1	75*	22	84*	5	5	83*	84*	96*	88*	77*
SMILES	SENP1 inh	SENP8 block-1	SENP7 block	SENP6 block	SENP8 block-2	Apaf1 inhib	SENP8 confirm	SENP6 conf	SENP7 conf	Casp3 select	SENP luc ctr
CCCCNc1ccc2c(c1)C1CC2CCN1C(=O)OCc1ccccc1 (stereo unspecified)	1	.	.	.	9	.	.	.	.	.	.
COc1cc(/C=C2\NC(=S)NC2=O)ccc1OCc1cccc(C(=O)O)c1	-4	-12	-4	28	-82	8	.	.	.	.	.
OC(c1ccc(F)c(F)c1)c1nc(-c2cnc3ccccc3c2)cs1 (stereo unspecified)	1	.	.	.	-28	.	.	.	.	.	.
Cc1ccc(-c2cc(-c3ccccc3Cl)[nH]n2)c(O)c1	1	28	46	45	14	17	.	.	.	.	.
CC1=NN(C(N)=S)C(=O)C1N=Nc1ccccc1C(=O)O (stereo unspecified)	1	-7	3	8	10	0	.	.	.	.	.
O=C(CCc1ccccc1)NNC(=O)Cc1ccccc1	3	6	-2	11	6	-4	.	.	.	.	.
CCC(=O)Oc1ccc(C(=O)Nc2ccc3c(c2)OCO3)cc1	1	34	73*	64*	-7	-3	37	56*	62*	71*	17
C(=N\Nc1ncnc2ccccc12)/c1ccccc1	1	39	66*	47	10	18	62*	59*	85*	69*	68*
O=C(Nc1ccccc1Cl)C(=O)c1cn(CC(=O)N2CCOCC2)c2ccccc12	0	31	74*	44	-23	4	17	16	24	18	7
CCCNC(=O)C1(C)CCN(Cc2cccc(OC(=O)c3ccccc3)c2)C1 (stereo unspecified)	1	.	.	.	12	.	.	.	.	.	.
S=C(NCCCc1cnc[nH]1)NCCCN(Cc1ccc(Cl)cc1)c1ccc(Br)cn1	-5	.	.	.	18	.	.	.	.	.	.
